Compound activity: PubChem BioAssay, Broad Institute
FGF22 binding – FGF22 (human) thermal shift binding; hit rate 1.5% among 340,000; recombinant FGF22 thermal shift, SYPRO orange fluorescence; percent of sucrose octasulfate shift, DMSO zero; AID 651658; activity (Tm shift, normalised), % at 9.99 µM; Q9HCT0;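 active = mean Tm shift, scaled 0 neutral to 100 positive control, at about 1.3% or above, every replicate too, limit read from the data; inconclusive = no clear call, values can overlap the other calls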
Target sequence (Q9HCT0 whole entry, looked up): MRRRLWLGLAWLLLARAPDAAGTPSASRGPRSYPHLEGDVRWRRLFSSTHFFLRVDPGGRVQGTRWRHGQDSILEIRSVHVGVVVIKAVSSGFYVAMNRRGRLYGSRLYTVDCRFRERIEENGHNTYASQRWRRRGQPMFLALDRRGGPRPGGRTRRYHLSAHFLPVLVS
Env fusion inh – HIV envelope-mediated fusion inhibition. inhibition, % at 12.3 µM. HeLa-JRFL Env/CEM21 cell fusion, luciferase. hit rate 1.1% among 360,000. AID 651610;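 active = mean replicate inhibition score of at least 50 and every replicate individually at or above 50; inconclusive = only one of the two criteria met; inactive = mean below 50 and not all replicates reaching 50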;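 note: 0% = plate neutral controls and 100% = maraviroc near 300 nM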
PGC1a acetyl inh – lowers PGC1a acetylation signal in U2OS cells; AlphaScreen anti-acetyl-lysine; with virally co-expressed GCN5 acetyltransferase; inhibition, % at 15.6 µM; hit rate 0.17% among 350,000; AID 651687;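 active = every replicate shows inhibition of at least 40%; inconclusive = mean inhibition at least 40% but some replicate below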;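 note: 0% = neutral control wells and 100% = positive control wells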
FN deposition inh – fibronectin deposition inhibition; AH1F fibroblasts, Alexa488-fibronectin deposition fluorescence, overnight; AID 743247; inhibition, % at 12.6 µM; hit rate 0.086% among 350,000;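 active = mean inhibition across replicates of 30% or more, regardless of how many single replicates reach that level; inconclusive = mean under 30% yet at least half of replicates reach 30%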;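 note: positive control wells lacked labelled fibronectin entirely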
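Assay system: AH1F fibroblasts / Quantity: 10000 cells per well / Medium: DMEM plus 2% serum, read in PBS / Reagent: labelled fibronectin 24 nM / Dosing: single dose, pinned / Times: 1 h cell attachment, overnight exposure to compound and label / Signal: fluorescence, ex 485 nm, em 525 nm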
EWS-Fli inh – EWS/Fli transcriptional activity inhibition; A673 NR0B1-luciferase reporter, viability-normalised; inhibition, % at 12.6 µM; hit rate 0.67% among 350,000; AID 651661;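 active = mean inhibition of at least 50% after viability correction, with every replicate also passing that limit; inconclusive = mean reaches 50% but only one of two replicates passes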;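 note: firefly luciferase signal divided by Alamar Blue viability fluorescence both relative to DMSO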
PAX8 reporter – inhibitors of PAX8 transcriptional activity in RMG-I cells; inhibition, % at 12.6 µM; RMG-I TPO-luciferase reporter, SteadyGlo, 24 h; hit rate 1.2% among 360,000;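 active = mean replicate inhibition at least 60% with every replicate also reaching 60%; inconclusive = only one of the two criteria is met; inactive = mean below 60% and not all replicates reaching 60%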;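 note: luciferase light reporting Pax8 driven TPO promoter activity; plate controls were median of neutral control wells for no effect and mitoxantrone controls for full effect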
* hit, by the source's call; ? = inconclusive; . = no result shown; [ ] = remark or other dose. Only some compounds are listed: those with a hit (about 3.1% of all), similar ones and a draw of the others.

SMILES	FGF22 binding	Env fusion inh	PGC1a acetyl inh	FN deposition inh	EWS-Fli inh	PAX8 reporter
O=C(Nc1ccc(F)cc1)Nc1ccc2c(c1)[C@H]1C[C@H](CC(=O)N3CCOCC3)O[C@H](CO)[C@H]1O2	-0.3	-17.0[16.7 µM]	-0.2	-13.5	-4.7	-4.4
COc1ccc(-c2cn(CC[C@H]3CC[C@@H](NC(=O)Cc4ccccn4)[C@H](CO)O3)nn2)cc1	0.0	8.0[16.7 µM]	-12.1	.	-6.7	76.6*
O=C(CCCCn1c(=O)[nH]c2ccccc2c1=O)N1CCN(c2cccc(C(F)(F)F)c2)CC1	.	83.3*	-17.1	-7.2	.	24.1
Cc1ccccc1NC(=O)CC1c2ccccc2CC(C)(C)N1C (stereo unspecified)	0.4	1.3	82.6*	6.8	0.0	7.3
COCc1cn(CC[C@H]2CC[C@H](NC(=O)Nc3ccccc3)[C@H](CO)O2)nn1	-0.2	-9.0[16.7 µM]	2.0	.	-6.7	-3.0
Cc1sc(NC(=S)NC(=O)CCc2ccccc2)c(C(N)=O)c1C	0.1	-32.0	.	0.5	48.7	82.8*
COCCSc1nc(N)c(NC(=O)c2ccc(OC)cc2)c(=O)[nH]1	43.0*	6.8	.	1.9	-1.3	-25.7
CC(C)(C)NC(=O)C(c1ccccc1)N(Cc1cccs1)C(=O)c1csnn1 (stereo unspecified)	.	71.9*	0.6	-23.1	.	.
COc1nc(-c2ccccc2Cl)ccc1C#N	.	56.1*	0.9	.	.	.
C[C@@H]1CCCCO[C@@H](CN(C)Cc2ccc(C(F)(F)F)cc2)[C@H](C)CN([C@H](C)CO)C(=O)c2cc(NS(=O)(=O)c3ccc(Cl)cc3)ccc2O1	-0.5	60.5*[16.7 µM]	8.2	-12.2	26.5	103.4*
O=[N+]([O-])c1ccc(F)c(CN2CCN(c3ncc(Cc4ccccc4)cn3)CC2)c1	-0.3	-6.3	.	3.7	4.1	-12.3
Cc1noc(C)c1S(=O)(=O)Nc1ccc2c(c1)C(=O)N([C@@H](C)CO)C[C@@H](C)[C@@H](CN(C)Cc1ccc3c(c1)OCO3)O2	0.5	.	-3.3	2.4	6.6	.
C[C@H](CO)N1C[C@H](C)[C@@H](CN(C)S(=O)(=O)c2ccccc2)Oc2ccc(NC(=O)Cc3cn(C)c4ccccc34)cc2CC1=O	0.0	-22.4[16.7 µM]	-10.9	.	14.9	-1.7
CCCn1nc(C(=O)Nc2ccc3nc(N4CCOCC4)sc3c2)ccc1=O	0.0	85.3*	.	-12.9	38.2	38.6
CO/N=C/C(C#N)=C/c1ccc(OC)cc1	43.7*	-13.5	4.3	8.9	-63.5	-118.0
C[C@@H]1CN([C@H](C)CO)C(=O)c2cccc(NS(=O)(=O)c3ccc(Cl)cc3)c2O[C@H]1CN(C)C(=O)Nc1cccc2ccccc12	0.4	15.4[16.7 µM]	-0.4	.	-0.3	.
O=C1c2oc3ccccc3c(=O)c2C(c2cccc(Br)c2)N1Cc1ccco1 (stereo unspecified)	.	55.3*	.	2.3	.	.
CC(NC(=O)CSc1n[nH]c(=O)[nH]c1=O)C1CC2CCC1C2 (stereo unspecified)	-0.3	-0.5	-3.7	1.3	2.4	-6.2
C[C@@H]1CCCCO[C@H](CN(C)C(=O)Nc2ccc(C(F)(F)F)cc2)[C@@H](C)CN([C@@H](C)CO)C(=O)c2cc(NS(=O)(=O)c3ccccc3)ccc2O1	-0.3	45.7[16.7 µM]	5.2	-14.9	6.8	80.9*
O=C1CC(C(=O)Nc2cccc(F)c2)n2ncnc2N1 (stereo unspecified)	43.0*	12.9	.	-7.3	3.3	-3.3
O=C(O)CN1C(=O)CSC1=S	-0.3	1.2	2.1	1.8	-10.8	-13.5
OC(CNc1nc(C(F)(F)F)nc2ccccc12)c1ccccc1 (stereo unspecified)	-0.2	57.7*	7.7	1.5	3.1	-12.3
O=C(O)CSCc1nc2ccccc2[nH]1	43.6*	-10.0	-8.7	-6.4	8.7	25.2
CCOC(=O)C(C)n1cnc2c(nnn2-c2ccc(C)cc2)c1=O (stereo unspecified)	.	-25.1	66.7*	.	.	.
O=C(Nc1ccccc1F)N1C[C@H]2[C@@H](c3ccccc31)[C@H](CO)N2C(=O)Cc1cccnc1	.	.	-1.7	-2.1	-28.4	-19.9
SMILES	FGF22 binding	Env fusion inh	PGC1a acetyl inh	FN deposition inh	EWS-Fli inh	PAX8 reporter
Cc1cccc(S(=O)(=O)N2CCCCN3[C@H](CO)[C@H](c4ccc(C#C[C@H](C)O)cc4)[C@H]3C2)c1	0.1	.	23.9	.	17.6	86.1*
COc1ccc(C(=O)Nc2ccc3nc(N4CCOCC4)sc3c2)cc1OC	-0.1	.	-4.6	-6.7	0.9	42.8
N/C(Cn1cncn1)=N\NC(=O)C(=O)Nc1cccc(C(F)(F)F)c1	43.1*	-4.6	9.7	-8.4	0.5	-9.9
COc1ccc(-c2ccc(=O)n(CC(=O)NC3CCc4ccccc43)n2)cc1OC (stereo unspecified)	-0.3	12.2	.	9.4	6.3	-7.0
CCC(=O)Nc1ccc2c(c1)C(=O)N(C)[C@H]1CC[C@@H](CC(=O)NCCc3ccncc3)O[C@@H]1CO2	-0.1	-9.5[16.7 µM]	0.6	-10.8	3.7	-5.3
C[C@@H]1CCCCO[C@H](CN(C)Cc2ccc(Cl)c(Cl)c2)[C@@H](C)CN([C@@H](C)CO)C(=O)c2cc(NC(=O)NC3CCCCC3)ccc2O1	0.0	.	10.8	.	-0.7	70.1*
COc1ccccc1N(CC(=O)NCc1ccco1)S(=O)(=O)c1ccc(C)cc1	0.0	10.8	.	3.8	-0.5	11.0
CCOC(=O)C1(CCOC)CCN(Cc2ccncc2)CC1	43.2*	14.2	2.2	-3.7	9.8	2.8
COc1cc2c(cc1OC)CN(CC(=O)Nc1ccccc1SC)CC2	43.1*	24.7	.	11.3	-4.3	16.2
CC(=O)N(C)C[C@@H]1Oc2cc(C3=CCCC3)ccc2S(=O)(=O)N([C@@H](C)CO)C[C@H]1C	-0.1	-22.4[16.7 µM]	-7.3	8.0	-5.3	.
C=C(C(=O)c1ccccc1)C(C)CC(=O)c1ccccc1 (stereo unspecified)	.	-12.4	.	-2.1	.	61.6*
